Tests used:
[1] = tested on: Serine/threonine-protein kinase B-raf (Homo sapiens), P15056 [V600E]; test: Inhibition of human BRAF V600E mutant at 10 uM by ELISA
[2] = target: T1, Serine/threonine-protein kinase B-raf (Homo sapiens, UniProt P15056); test: Inhibition of human wild type BRAF at 10 uM by ELISA
Method in brief: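 Wild-type BRAF kinase inhibition run in the same manner as the V600E-B-RAF ELISA, reported as percent inhibition at 10 µM.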

[3] = target: Serine/threonine-protein kinase B-raf (Homo sapiens, UniProt P15056, V600E); test: Inhibition of human BRAF V600E mutant by ELISA
Serine/threonine-protein kinase B-raf (Homo sapiens, UniProt P15056, V600E), sequence (P15056 2-766 V600E limits assumed): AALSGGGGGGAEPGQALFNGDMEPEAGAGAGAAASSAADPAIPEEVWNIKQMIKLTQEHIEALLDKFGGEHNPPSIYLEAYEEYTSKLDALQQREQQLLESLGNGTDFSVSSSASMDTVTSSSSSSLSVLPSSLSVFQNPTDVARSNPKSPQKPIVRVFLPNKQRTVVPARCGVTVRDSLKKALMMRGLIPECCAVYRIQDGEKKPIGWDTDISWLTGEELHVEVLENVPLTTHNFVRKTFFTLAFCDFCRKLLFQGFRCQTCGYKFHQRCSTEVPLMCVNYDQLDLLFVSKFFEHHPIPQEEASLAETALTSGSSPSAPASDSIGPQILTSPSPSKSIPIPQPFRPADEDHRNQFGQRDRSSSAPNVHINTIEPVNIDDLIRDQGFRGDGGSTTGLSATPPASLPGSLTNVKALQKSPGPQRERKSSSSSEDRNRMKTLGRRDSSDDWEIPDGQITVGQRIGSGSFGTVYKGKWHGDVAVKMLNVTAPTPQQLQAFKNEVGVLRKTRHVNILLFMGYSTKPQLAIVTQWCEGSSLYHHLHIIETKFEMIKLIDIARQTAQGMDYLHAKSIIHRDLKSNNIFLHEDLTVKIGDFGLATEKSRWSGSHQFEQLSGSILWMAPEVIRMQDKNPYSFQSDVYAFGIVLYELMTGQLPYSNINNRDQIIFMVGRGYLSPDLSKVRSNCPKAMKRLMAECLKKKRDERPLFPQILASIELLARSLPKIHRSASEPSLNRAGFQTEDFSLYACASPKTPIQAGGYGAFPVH

SK-MEL-2 = test: Cytotoxicity against human SK-MEL-2 cells assessed as reduction in cell viability after 48 hrs by SRB assay; type: functional, cell-based; conditions: SK-MEL-2, 48 h
Method in brief: (§1)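 Cell lines from the NCI sixty human cancer cell line panel. IC50 taken as the concentration that reduces cellular growth to 50% of untreated cells.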

HCT-116 = test: Cytotoxicity against human HCT116 cells assessed as reduction in cell viability after 48 hrs by SRB assay; type: functional, cell-based; conditions: HCT-116, 48 h; method in brief: as §1
Malme-3M = test: Cytotoxicity against human MALME-3M cells assessed as reduction in cell viability after 48 hrs by SRB assay; type: functional, cell-based; method in brief: as §1
NCI-H522 = test: Cytotoxicity against human NCI-H522 cells assessed as reduction in cell viability after 48 hrs by SRB assay; type: functional, cell-based; conditions: NCI-H522, 48 h; method in brief: as §1
K562 [4] = test: Cytotoxicity against human K562 cells assessed as reduction in cell viability after 48 hrs by SRB assay; type: functional, cell-based; conditions: K562, 48 h; method in brief: as §1
M14 = test: Cytotoxicity against human M14 cells assessed as reduction in cell viability after 48 hrs by SRB assay; type: functional, cell-based; conditions: M14, 48 h; method in brief: as §1
K562 [5] = test: Cytotoxicity against human K562 cells assessed as reduction in cell viability at 10 uM after 48 hrs by SRB assay relative to control; type: functional; conditions: K562, 48 h
Hs-578T = test: Cytotoxicity against human Hs 578T cells assessed as reduction in cell viability after 48 hrs by SRB assay; type: functional, cell-based; method in brief: as §1
HL-60(TB) [6] = test: Cytotoxicity against human HL-60(TB) cells assessed as reduction in cell viability at 10 uM after 48 hrs by SRB assay relative to control; type: functional; conditions: HL-60, 48 h
IGROV-1 = test: Cytotoxicity against human IGROV1 cells assessed as reduction in cell viability after 48 hrs by SRB assay; type: functional, cell-based; conditions: IGROV-1, 48 h; method in brief: as §1
LOX IMVI = test: Cytotoxicity against human LOXIMVI cells assessed as reduction in cell viability after 48 hrs by SRB assay; type: functional, cell-based; method in brief: as §1
NCI-H460 = test: Cytotoxicity against human NCI-H460 cells assessed as reduction in cell viability after 48 hrs by SRB assay; type: functional, cell-based; conditions: NCI-H460, 48 h; method in brief: as §1
A498 = test: Cytotoxicity against human A498 cells assessed as reduction in cell viability after 48 hrs by SRB assay; type: functional, cell-based; conditions: A498, 48 h; method in brief: as §1
MDA-MB-231 = test: Cytotoxicity against human MDA-MB-231 cells assessed as reduction in cell viability after 48 hrs by SRB assay; type: functional, cell-based; conditions: MDA-MB-231, 48 h; method in brief: as §1
HL-60(TB) [7] = test: Cytotoxicity against human HL-60(TB) cells assessed as reduction in cell viability after 48 hrs by SRB assay; type: functional, cell-based; conditions: HL-60, 48 h
Method in brief: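 Tested within the NCI sixty human cancer cell line panel. IC50 is the concentration that reduces cellular growth to 50% of untreated cells after treatment.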

CAKI-1 = test: Cytotoxicity against human Caki1 cells assessed as reduction in cell viability after 48 hrs by SRB assay; type: functional, cell-based; conditions: CAKI-1, 48 h; method in brief: as §1
SK-OV-3 = test: Cytotoxicity against human SKOV3 cells assessed as reduction in cell viability after 48 hrs by SRB assay; type: functional, cell-based; conditions: SK-OV-3, 48 h; method in brief: as §1
ACHN = test: Cytotoxicity against human ACHN cells assessed as reduction in cell viability after 48 hrs by SRB assay; type: functional, cell-based; method in brief: as §1
DU-145 = test: Cytotoxicity against human DU145 cells assessed as reduction in cell viability after 48 hrs by SRB assay; type: functional, cell-based; conditions: DU-145, 48 h; method in brief: as §1
[8] = target: T1, Serine/threonine-protein kinase B-raf; test: Inhibition of BRAF (unknown origin)

Serine/threonine-protein kinase B-raf (Homo sapiens), P15056 [V600E], sequence (P15056 whole entry V600E): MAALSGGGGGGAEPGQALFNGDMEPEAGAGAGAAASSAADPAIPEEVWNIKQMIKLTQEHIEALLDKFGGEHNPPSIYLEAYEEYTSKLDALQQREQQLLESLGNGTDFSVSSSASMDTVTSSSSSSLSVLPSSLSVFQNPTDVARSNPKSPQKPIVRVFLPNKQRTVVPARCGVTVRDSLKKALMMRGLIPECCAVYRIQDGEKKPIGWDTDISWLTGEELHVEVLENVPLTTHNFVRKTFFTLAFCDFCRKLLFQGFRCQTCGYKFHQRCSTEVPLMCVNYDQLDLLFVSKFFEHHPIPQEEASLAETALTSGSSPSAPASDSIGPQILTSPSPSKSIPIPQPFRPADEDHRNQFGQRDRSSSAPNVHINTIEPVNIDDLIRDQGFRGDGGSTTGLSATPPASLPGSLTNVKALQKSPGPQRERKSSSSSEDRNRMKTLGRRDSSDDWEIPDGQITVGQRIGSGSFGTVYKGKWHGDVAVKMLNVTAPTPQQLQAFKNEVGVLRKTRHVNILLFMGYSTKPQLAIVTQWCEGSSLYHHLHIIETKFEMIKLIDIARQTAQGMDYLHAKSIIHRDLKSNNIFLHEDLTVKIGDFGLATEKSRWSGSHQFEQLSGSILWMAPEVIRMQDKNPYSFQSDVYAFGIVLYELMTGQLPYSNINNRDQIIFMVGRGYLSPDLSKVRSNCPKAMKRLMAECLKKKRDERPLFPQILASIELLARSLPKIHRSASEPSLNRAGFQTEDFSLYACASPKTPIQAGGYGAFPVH
T1 sequence (P15056 whole entry): as the sequence (P15056 whole entry V600E) above, with E600V counted along it

Structure (SMILES) | inhibition [1] [%] | inhibition [2] [%] | also measured
O=C(NCCNc1nccc(-n2ccc3cccnc32)n1)c1ccc(C(F)(F)F)cc1 | 32.9 | 12.1 | –
O=C(NCCCNc1nccc(-n2ccc3cccnc32)n1)c1ccc(C(F)(F)F)cc1 | 15.3 | 9.45 | –
O=C(NCCCNc1nccc(-n2ccc3cccnc32)n1)c1c(F)cccc1F | 72.6 | 67.2 | –
O=S(=O)(NCCCNc1nccc(-n2ccc3cccnc32)n1)c1cccc(Br)c1 | 96.7 | 89.4 | IC50 [3]: 500 nM
O=S(=O)(NCCNc1nccc(-n2ccc3cccnc32)n1)c1cccc(Br)c1 | 65.3 | 55.2 | –
COc1ccc(NC(=O)Nc2ccc(F)c(C(=O)c3c[nH]c4ncccc34)c2F)cc1 | 81.3 | 69.6 | –
O=C(Nc1ccc(Br)cc1)Nc1ccc(F)c(C(=O)c2c[nH]c3ncccc23)c1F | 92 | 80.1 | –
O=S(=O)(NCCNc1nccc(-n2ccc3cccnc32)n1)c1ccccc1 | 66.5 | 52.3 | –
O=C(NCCNc1nccc(-n2ccc3cccnc32)n1)c1ccccc1 | 86.3 | 86.3 | –
O=C(NCCCNc1nccc(-n2ccc3cccnc32)n1)c1ccc(F)cc1 | 67.5 | 58.7 | –
O=C(NCCCNc1nccc(-n2ccc3cccnc32)n1)C1CCCCC1 | 49.6 | 41.2 | –
O=C(Nc1cccc(F)c1)Nc1ccc(F)c(C(=O)c2c[nH]c3ncccc23)c1F | 49 | 51.2 | –
O=C(Nc1ccc(C(F)(F)F)cc1)Nc1ccc(F)c(C(=O)c2c[nH]c3ncccc23)c1F | 98.7 | 79.3 | IC50 (SK-MEL-2): 21.1 µM; IC50 (HCT-116): 15.5 µM; IC50 (Malme-3M): 12.3 µM; IC50 (NCI-H522): 29.1 µM; IC50 (K562 [4]): 25.3 µM; IC50 (M14): 24.3 µM; inhibition at 10 µM (K562 [5]): 83%; IC50 (Hs-578T): 21.4 µM; inhibition at 10 µM (HL-60(TB) [6]): 67%; IC50 (IGROV-1): 9.66 µM; IC50 (LOX IMVI): 27 µM; IC50 (NCI-H460): 26.4 µM; IC50 (A498): 32.3 µM; IC50 [3]: 114 nM; IC50 (MDA-MB-231): 9.72 µM; IC50 (HL-60(TB) [7]): 8.12 µM; IC50 (CAKI-1): 14 µM; IC50 (SK-OV-3): 18.8 µM; IC50 (ACHN): 21.3 µM; IC50 (DU-145): 27.6 µM
Cc1ccc(C(=O)NCCNc2nccc(-n3ccc4cccnc43)n2)cc1 | 81.8 | 53.8 | –
CCCS(=O)(=O)Nc1ccc(F)c(-n2cc(-c3cncnc3)c3nc(N(C)C4CCN(CC)CC4)ccc32)c1F [XP-102] | – | – | IC50 [8]: 0.4 nM
O=S(=O)(NCCCNc1nccc(-n2ccc3cccnc32)n1)c1ccc(Cl)cc1 | 96.8 | 66.5 | –
O=S(=O)(NCCCNc1nccc(-n2ccc3cccnc32)n1)c1ccc(Br)cc1 | 97.7 | 75.2 | IC50 [3]: 350 nM
O=C(Nc1ccc(F)c(C(=O)c2c[nH]c3ncccc23)c1F)Nc1cccc2ccccc12 | 85.6 | 68.9 | –
Cc1ccc(NC(=O)Nc2ccc(F)c(C(=O)c3c[nH]c4ncccc34)c2F)cc1 | 98.4 | 77.6 | IC50 [3]: 85 nM
Cc1ccc(S(=O)(=O)NCCCNc2nccc(-n3ccc4cccnc43)n2)cc1 | 93 | 83.3 | IC50 [3]: 1000 nM

From ChEMBL document CHEMBL4622853, “Design and synthesis of novel pyrrolo[2,3-b]pyridine derivatives targeting V600EBRAF” (Bioorg Med Chem, 2020)
